Assay results from ChEMBL document CHEMBL4808178 (J Med Chem, 2021).
Calls of active or inactive are those of the source. The rule behind the calls is not given here.

Tests used:
[1] = system: HT-29; experiment: Cytotoxicity against human HT-29 cells assessed as reduction in cell viability incubated for 72 hrs by MTT assay; assay type: functional, cell-based; conditions: HT-29, 72 h
[2] = system: HCT-116; experiment: Cytotoxicity against human HCT-116 cells assessed as reduction in cell viability incubated for 72 hrs by MTT assay; assay type: functional, cell-based; conditions: HCT-116, 72 h
Procedure, shortened: (§1)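 About 5 × 10³ cells/well, seeded overnight at 37 °C, 5% CO₂, in DMEM or RPMI-1640 with 10% FBS and antibiotics. DMSO-dissolved compounds diluted in medium, exposure 72 h.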

[3] = system: MCF7; experiment: Cytotoxicity against human MCF7 cells assessed as reduction in cell viability incubated for 72 hrs by MTT assay; assay type: functional, cell-based; conditions: MCF7, 72 h; procedure, shortened: as §1
[4] = system: PC-3; experiment: Cytotoxicity against human PC3 cells assessed as reduction in cell viability incubated for 72 hrs by MTT assay; assay type: functional, cell-based; conditions: PC-3, 72 h; procedure, shortened: as §1
[5] = system: T-24; experiment: Cytotoxicity against human T24 cells assessed as reduction in cell viability incubated for 72 hrs by MTT assay; assay type: functional, cell-based; conditions: T-24, 72 h; procedure, shortened: as §1
[6] = system: L02; experiment: Cytotoxicity against human L02 cells assessed as reduction in cell viability incubated for 72 hrs by MTT assay; assay type: cell-based; conditions: L02, 72 h; procedure, shortened: as §1
[7] = molecular target: Dual specificity protein kinase CLK2 (Homo sapiens, UniProt P49760); experiment: Inhibition of human CLK2 incubated for 2 hrs
Sequence of Dual specificity protein kinase CLK2 (P49760 whole entry): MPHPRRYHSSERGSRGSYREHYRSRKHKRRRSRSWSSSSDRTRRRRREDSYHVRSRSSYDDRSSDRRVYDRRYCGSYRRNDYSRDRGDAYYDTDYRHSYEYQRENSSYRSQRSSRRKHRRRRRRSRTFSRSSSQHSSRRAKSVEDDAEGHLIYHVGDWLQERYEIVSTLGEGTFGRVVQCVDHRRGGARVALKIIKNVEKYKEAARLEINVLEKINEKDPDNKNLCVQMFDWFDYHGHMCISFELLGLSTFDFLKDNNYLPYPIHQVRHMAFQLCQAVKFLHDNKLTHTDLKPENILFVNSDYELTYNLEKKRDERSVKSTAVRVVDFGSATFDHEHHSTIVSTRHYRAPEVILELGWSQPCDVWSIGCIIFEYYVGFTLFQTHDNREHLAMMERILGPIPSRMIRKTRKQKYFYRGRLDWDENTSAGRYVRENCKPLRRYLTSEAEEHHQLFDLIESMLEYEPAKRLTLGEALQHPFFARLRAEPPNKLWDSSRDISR

[8] = system: HCT-116; experiment: Inhibition of cell stemness in human HCT116 cells assessed as inhibition of CD44+/CD133+ expression at 20 uM after 24 hrs by flow cytometry analysis; assay type: functional
Procedure, shortened: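 ALDH⁺ HCT-116 subpopulation sorted by flow cytometry; 2 × 10⁵ cells/well seeded overnight at 37 °C, 5% CO₂; treated 20 μM for 24 h (vehicle DMSO); stained with PE anti-CD133 and FITC anti-CD44 30 min; CD44⁺/CD133⁺ read by flow cytometry.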

[9] = system: HCT-116; experiment: Inhibition of cell stemness in human HCT116 cells assessed as morphological alterations at 5 uM after 10 days by microscopic analysis; assay type: functional, cell-based; conditions: time 10.0 day
Procedure, shortened: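 Sorted ALDH⁺ HCT-116 cells, 800/well, in serum-free DMEM with B27 (1:50), EGF 20 ng/mL, β-FGF 10 ng/mL; co-incubated with compound (5 μM) or DMSO vehicle for 10 days; sphere number, diameter and morphology scored from microscopy images; mean ± SD, n = 3.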

| IC50 [7] | SMILES | IC50 [1] | IC50 [2] | IC50 [3] | IC50 [4] | IC50 [5] | IC50 [6] | inhibition at 20 µM [8] | inhibition [9] |
| --- | --- | --- | --- | --- | --- | --- | --- | --- | --- |
| 0.0097 µM | COC(=O)CCNC(=O)c1ccc2c(c1)nc(Nc1cccc(Cl)c1)c1ccncc12 | 3.52 µM | 8.13 µM | 4.51 µM | 9.94 µM | 10.7 µM | > 200 µM | – | – |
| – | CS(=O)(=O)NC(=O)c1ccc2c(c1)nc(Nc1cccc(Cl)c1)c1ccncc12 | 17.8 µM | 13.2 µM | 12.2 µM | 4.16 µM | 23.5 µM | 28.4 µM | – | – |
| – | O=C(O)CCCNC(=O)c1ccc2c(c1)nc(Nc1cccc(Cl)c1)c1ccncc12 | 14.5 µM | 24.8 µM | 19.6 µM | 4.2 µM | 21.1 µM | 32.2 µM | – | – |
| – | O=C(OCCOCCOCCO)c1ccc2c(c1)nc(Nc1cccc(Cl)c1)c1ccncc12 | 12.6 µM | 9.71 µM | 13.6 µM | 19.2 µM | 14.1 µM | 30.7 µM | – | – |
| – | O=C(NCCN1CCCCC1)c1ccc2c(c1)nc(Nc1cccc(Cl)c1)c1ccncc12 | 13.8 µM | 8.6 µM | 3.74 µM | 6.08 µM | 3.24 µM | 14.3 µM | – | – |
| – | COC(=O)CCCNC(=O)c1ccc2c(c1)nc(Nc1cccc(Cl)c1)c1ccncc12 | 20.6 µM | 5.91 µM | 19.8 µM | 4.89 µM | 12.9 µM | 89.1 µM | – | – |
| 0.0196 µM | NCCNC(=O)c1ccc2c(c1)nc(Nc1cccc(Cl)c1)c1ccncc12 | 11.4 µM | 7.26 µM | 4.88 µM | 5.48 µM | 14.4 µM | 111 µM | – | – |
| 0.00169 µM | O=C(OCCI)c1ccc2c(c1)nc(Nc1cccc(Cl)c1)c1ccncc12 | 17.1 µM | 17.7 µM | 10.7 µM | 10 µM | 17.5 µM | 43.5 µM | – | – |
| 0.0219 µM | O=C(NCCN1CCOCC1)c1ccc2c(c1)nc(Nc1cccc(Cl)c1)c1ccncc12 | 13.4 µM | 7.98 µM | 11 µM | 3.28 µM | 8.73 µM | 37.8 µM | – | – |
| 0.0247 µM | O=C(NCCBr)c1ccc2c(c1)nc(Nc1cccc(Cl)c1)c1ccncc12 | 8.01 µM | 28.1 µM | 14.9 µM | 8.76 µM | 8.95 µM | 66.7 µM | – | – |
| – | O=C(NCCN1CCCC1)c1ccc2c(c1)nc(Nc1cccc(Cl)c1)c1ccncc12 | 7.94 µM | 8.79 µM | 8.6 µM | 10.1 µM | 3.23 µM | 16 µM | – | – |
| – | O=C(OCCC(Cl)Cl)c1ccc2c(c1)nc(Nc1cccc(Cl)c1)c1ccncc12 | 18.4 µM | 20.8 µM | 14.2 µM | 13.5 µM | 20.6 µM | 22 µM | – | – |
| 0.00154 µM | O=C(OCC(F)F)c1ccc2c(c1)nc(Nc1cccc(Cl)c1)c1ccncc12 | 8.09 µM | 7.52 µM | 9.85 µM | 22.1 µM | 22.7 µM | 83.9 µM | – | – |
| 0.00106 µM | O=C(OCCF)c1ccc2c(c1)nc(Nc1cccc(Cl)c1)c1ccncc12 | 7.8 µM | 4.28 µM | 5.98 µM | 6.4 µM | 5.91 µM | 57.8 µM | – | – |
| – | CC(=O)c1cc2c(o1)C(=O)c1ccccc1C2=O [NAPABUCASIN] | – | – | – | – | – | – | 89% | Active |
| – | C#CCNC(=O)c1ccc2c(c1)nc(Nc1cccc(Cl)c1)c1ccncc12 | 16.4 µM | 21.2 µM | 13.9 µM | 7.6 µM | 18.5 µM | 28.4 µM | – | – |
| – | O=C(NCC(F)F)c1ccc2c(c1)nc(Nc1cccc(Cl)c1)c1ccncc12 | – | 16.5 µM | 10.4 µM | 6.12 µM | 18.1 µM | 18.4 µM | – | – |
| – | O=C(NO)c1ccc2c(c1)nc(Nc1cccc(Cl)c1)c1ccncc12 | 9.98 µM | 8.62 µM | 7.66 µM | 15.1 µM | 3.89 µM | 21.4 µM | – | – |
| – | O=C(OCCc1ccccn1)c1ccc2c(c1)nc(Nc1cccc(Cl)c1)c1ccncc12 | 9.52 µM | 6.91 µM | 10.1 µM | 11 µM | 22.5 µM | 24.9 µM | – | – |
| 0.00238 µM | O=C(OCCO)c1ccc2c(c1)nc(Nc1cccc(Cl)c1)c1ccncc12 | 10.9 µM | 10.9 µM | 15.2 µM | 9.15 µM | 16.6 µM | 45.1 µM | – | – |
| – | O=C(NCCCO)c1ccc2c(c1)nc(Nc1cccc(Cl)c1)c1ccncc12 | 11.8 µM | 13.7 µM | 7.71 µM | 8.94 µM | 18.8 µM | 74.2 µM | – | – |
| – | NCCCNC(=O)c1ccc2c(c1)nc(Nc1cccc(Cl)c1)c1ccncc12 | 9.87 µM | 15.9 µM | 19.7 µM | 14.1 µM | 37.3 µM | 85 µM | – | – |
| – | CN(C)CCNC(=O)c1ccc2c(c1)nc(Nc1cccc(Cl)c1)c1ccncc12 | 5.08 µM | 12.8 µM | 6.01 µM | 11.1 µM | 5.93 µM | 17.3 µM | – | – |
| – | O=C(O)CCNC(=O)c1ccc2c(c1)nc(Nc1cccc(Cl)c1)c1ccncc12 | 19.9 µM | 4.6 µM | 24.6 µM | 16.2 µM | 24.4 µM | 72.8 µM | – | – |
